The target in the test is yeast Hsp90 M705V. The experiment in a line: ITC of TPR-domain proteins with yeast Hsp90 M705V. The class given is binding. The note with it: 300 μM CHIP injected into 30 μM yeast Hsp90 M705V, 30 °C, pH 8.0. A digest of the protocol:
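ITC: mouse CHIP or yeast Tah1 (His tags cleaved) at 300 µM was titrated as 9–11 injections of 27 µl into 30 µM yeast Hsp90 M705V. Runs were at 30 °C for CHIP and 4 °C for Tah1, in 20 mM Tris/HCl pH 8.0, 1 mM EDTA, 5 mM NaCl. Data were corrected for separately measured heat of dilution and fitted by nonlinear least squares for stoichiometry, binding constant and enthalpy.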

B1: CHIP: mouse C-terminal of Hsp70-interacting protein, TPR-domain co-chaperone involved in ubiquitylation of chaperone-bound client proteins (protein)
chain: MKGKEEKEGGARLGTGGGGSPDKSPSAQELKEQGNRLFVGRKYPEAAACYGRAITRNPLVAVYYTNRALCYLKMQQPEQALADCRRALELDGQSVKAHFFLGQCQLEMESYDEAIANLQRAYSLAKEQRLNFGDDIPSALRIAKKKRWNSIEERRIHQESELHSYLTRLIAAERERELEECQRNHEGHEDDGHIRAQQACIEAKHDKYMADMDELFSQVDEKRKKRDIPDYLCGKISFELMREPCITPSGITYDRKDIEEHLQRVGHFDPVTRSPLTQEQLIPNLAMKEVIDAFISENGWVEDY
modifications: left off: His-PreScission tag, end not stated, cleaved
For orientation: Kd means the equilibrium constant for the complex coming apart. High values mean a looser complex, low ones a tighter complex. On to B1, for which binding was characterised by a dissociation constant (Kd) of 6.7 ± 0.62 µM.

The values are drawn from paper PMC2865030 (Biochemical Journal, 2008).
